pEC50: −log10 of the molar value. The source made the active and inactive calls. The calls are words filed in the database; no cut-off is given here.

One may read the CC50 as the concentration that lowers cell viability or growth by half. Low readings indicate greater toxicity to the cells, high ones lower toxicity to the cells. The term pEC50 denotes the EC50 on a negative log10 scale, so that one unit is a factor of ten. As a reminder, the Cmax is the highest concentration seen after dosing. As usually defined, the AUC is the area under the concentration-time curve, a measure of exposure. Low values mean low exposure, high ones high exposure. A word on the half-life: it is how long it takes for the measured level to halve. High values mean slow loss, low ones fast loss.

Data set [1] in a line: Cytotoxicity against human HuH7 cells after 2 days by MTS assay. The class given is cell-based, Huh-7. In short, it runs like this:
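MTS cell proliferation assay run in parallel with the luciferase replicon assay in the same genotype 1b replicon-bearing Huh7 cells (5000 cells/well, 0.5% DMSO final, 37 °C); CC50 derived.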
Background: Formazan colour is commonly taken as a measure of viable cells.

Data set [2] concerns Hepatitis C virus. Description: Antiviral activity against Hepatitis C virus genotype 1b infected in human HuH7 cells assessed as inhibition of viral replication after 2 days by luciferase reporter gene assay. The class given is functional, organism-based, Hepacivirus hominis. The conditions noted are these: Huh-7, 48 h. In short, it runs like this:
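Huh7 cells carrying a genotype 1b bicistronic HCV replicon plated at 5000 cells/well, kept subconfluent; compound added at 0.5% DMSO final, incubated at 37 °C; luciferase read after 2 days; EC50 from dose response.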

Data set [3] is described as follows: Selectivity index, ratio of CC50 for human HuH7 cells to EC50 for Hepatitis C virus subtype 1b. The conditions noted are these: read-out: Ratio CC50/EC50. The data set is classed as toxicity, cell-based, Huh-7. In short, it runs like this: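 Ratio of CC50 from the MTS assay to EC50 from the luciferase assay, both in genotype 1b bicistronic replicon Huh7 cells run in parallel.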

Data set [4] deals with Hepacivirus hominis. Description: Inhibition of HCV protease up to 10 uM.
Data set [5] has as its system Rattus norvegicus. Description: Oral bioavailability in Sprague-Dawley rat at 3 mg/kg. The class given is ADME, organism-based. The conditions noted are these: in vivo. The method in brief:
(§1)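 Female Sprague–Dawley rats dosed with compound in PEG-300 solution, 3 mg/kg orally or 1 mg/kg intravenously; pharmacokinetic parameters derived from plasma exposure after each route.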

Data set [6] can be described thus: Cmax in Sprague-Dawley rat at 3 mg/kg, po. Details: dose 3 mg/kg, route oral. The class given is ADME, organism-based. The following applies: in vivo. The method in brief:
as §1

For data set [7], the system named is Rattus norvegicus. In words: AUC (0 to infinity) in Sprague-Dawley rat at 3 mg/kg, po. The following applies: in vivo. Details: dose 3 mg/kg, route oral, time infinity. The class given is ADME, organism-based, Plasma. The method in brief: as §1
The nature of data set [8]: Volume of distribution at steady state in Sprague-Dawley rat at 1 mg/kg, iv. The data set is classed as ADME, organism-based. Also on record: dose 1 mg/kg, route intravenous. The conditions noted are these: in vivo, read-out: Vdss. The method in brief:
as §1

Data set [9] can be described thus: Half life in Sprague-Dawley rat at 1 mg/kg, iv. The data set is classed as ADME, organism-based. Details: dose 1 mg/kg, route intravenous. The conditions noted are these: in vivo. The method in brief:
as §1

A short description of data set [10]: Intrinsic clearance in human liver microsomes at 1 uM by LC/MS analysis. The conditions noted are these: read-out: CLH. The class given is ADME, Microsome. The method in brief: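 Compound at 1 µM incubated with human liver microsomes (0.5 mg/mL protein) for 0, 10, 20, 30 and 60 min with 1 mM EDTA, 3 mM MgCl2, 1.3 mM NADP, 3.3 mM D-glucose-6-phosphate and 1 unit/mL glucose-6-phosphate dehydrogenase.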
In general terms: Liver microsomes are vesicles of endoplasmic reticulum, rich in cytochrome P450 enzymes.

The subject of data set [11] is Hepatitis C virus. Description: Antiviral activity against Hepatitis C virus genotype 1b infected in human HuH7 cells assessed as reduction in HCV RNA after 3 days by RT-PCR analysis. The class given is functional, organism-based, Hepacivirus hominis. The following applies: Huh-7, 72 h. The method in brief: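 Huh7 cells with a genotype 1b monocistronic replicon seeded at 5000 cells/well; compound at 0.5% DMSO final, 37 °C; cells harvested 3 days after dosing; replicon RNA measured by real-time RT-PCR, normalised to GAPDH RNA.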

Turning to `CC(C)n1c(-c2ccc(NS(=O)(=O)C3CC3)cc2)c(C#N)c2ccc(OC(F)F)cc21`, the CC50 at 48 h in data set [1] stood at 13 µM. Besides, in [2], the pEC50 is 7.12.
In the same order, the values of `CCn1c(-c2ccc(NS(=O)(=O)CC)cc2)c(C#N)c2c(Cl)cccc21` are 55 µM and 5.46.
`CCn1c(-c2ccc(NS(=O)(=O)CC)cc2)c(C#N)c2ccc(C(N)=O)cc21`: half-maximal cytotoxicity in data set [1] (CC50 at 48 h) was put at 55 µM. Also, the pEC50 in [2] is 5.05.
The matching figures for `CCCn1c(-c2ccc(NS(=O)(=O)C3CC3)cc2)c(C#N)c2ccc(OC(F)F)cc21`: more than 100 µM and 6.60.
For `CCn1c(-c2ccc(NS(=O)(=O)CC)cc2)c(C#N)c2ccc(OC)cc21`, the selectivity ratio in data set [3] is more than 130. In data set [1], this compound gave a CC50 at 48 h of 62 µM. The pEC50 in [2] is 6.33.
`CCn1c(-c2ccc(NS(=O)(=O)CC)cc2)c(C#N)c2ccc(C(=O)O)cc21` showed a CC50 at 48 h in data set [1] of more than 100 µM. In addition, the pEC50 in [2] was less than 4.96.
In the same order, the values of `CCS(=O)(=O)Nc1ccc(-c2c(C#N)c3ccc(OC(F)F)cc3n2CC2CC2)cc1` are 13 µM and 6.52.
In the same order, the values of `CCn1c(-c2ccc([S+](C)[O-])cc2)c(C#N)c2ccc(OC)cc21` (configuration not stated) are 52 µM and 5.40.
On to `N#Cc1c(-c2ccc(NS(=O)(=O)C3CC3)cc2)n(CC2CC2)c2cc(OC(F)F)ccc12`, for which the inhibition entry in [4] is “inactive”. In [5], this compound showed an F of 58%. The compound also showed a Cmax in data set [6] of 770 ng/mL. Besides, the AUC in [7] was 6.8 µM·h. Further, in data set [8], the Vd came out at 2.2 L/kg. In data set [9], the half-life is 6.3 h. The CLint scaled at 1 µM in [10] is less than 1 mL/min/kg. In addition, the pEC50 in data set [11] is 6.74; in data set [2], 6.77. The selectivity ratio in data set [3] amounted to 147. Besides, in [1], half-maximal cytotoxicity (CC50 at 48 h) was put at 25 µM.
Consider `CCn1c(-c2ccc(NS(=O)(=O)CC)cc2)c(C#N)c2cc(F)ccc21`, for which, in [1], the CC50 at 48 h was 39 µM. Besides, the pEC50 in data set [2] was 6.23.
In the same order, the values of `CCn1c(-c2ccc(NC(C)=O)cc2)c(C#N)c2ccc(OC)cc21` are 89 µM and 5.89.
In the same order, the values of `CCn1c(-c2ccc(NS(=O)(=O)CC)cc2)c(C#N)c2cc(OC)c(OC)cc21` are more than 100 µM and 5.40.
In the same order, the values of `CCn1c(-c2ccc(NS(=O)(=O)CC)cc2)c(C#N)c2cc(Cl)ccc21` are 40 µM and 5.12.
As to `CCn1c(-c2ccc(NS(=O)(=O)CC)cc2)c(C#N)c2ccccc21`, the CC50 at 48 h in [1] is 40 µM. Besides, the negative-log EC50 (pEC50) in data set [2] is 5.05.
In the same order, the values of `CCn1c(-c2ccc(N3CCNS3(=O)=O)cc2)c(C#N)c2ccc(OC)cc21` are 30 µM and 6.05.
Consider `CCn1c(-c2ccc(NS(=O)(=O)C(C)C)cc2)c(C#N)c2ccc(OC)cc21`, for which, in [1], the CC50 at 48 h was 70 µM. Besides, in data set [2], the pEC50 is 6.19.
In the case of `CC(C)S(=O)(=O)Nc1ccc(-c2c(C#N)c3ccc(OC(F)F)cc3n2CC2CC2)cc1`, in [1], the 50% cytotoxic concentration (CC50) at 48 h amounted to 22 µM. That is a double-digit micromolar value.
Turning to `N#Cc1c(-c2ccc(NS(=O)(=O)C3CC3)cc2)n(C2CCC2)c2cc(OC(F)F)ccc12`, the CC50 at 48 h in data set [1] was 20 µM. Besides, the pEC50 in data set [2] is 6.72.
The matching figures for `CCn1c(-c2ccc(N)cc2)c(C#N)c2ccc(OC)cc21`: 100 µM and 5.11.
`COc1ccc(-n2cc([N+](=O)[O-])c3ccc(OC)cc32)cc1`: in [2], the negative logarithm of the EC50 (pEC50) is 4.30.
Still for that read-out and setting: the result for `CCn1c(-c2ccc(OC)cc2)c([N+](=O)[O-])c2ccc(OC)cc21` reads less than 4.29.
`CCOC(=O)Nc1ccc(-c2c(C#N)c3ccc(OC)cc3n2CC)cc1` yielded a CC50 at 48 h in data set [1] of 41 µM. The pEC50 in [2] was 5.89.
The matching figures for `CCn1c(-c2ccc(NS(=O)(=O)CC)cc2)c(C#N)c2ccc(O)cc21`: 55 µM and 5.70.
In the same order, the values of `CCCS(=O)(=O)Nc1ccc(-c2c(C#N)c3ccc(OC(F)F)cc3n2CC)cc1` are 26 µM and 6.66.
In the same order, the values of `CCn1c(-c2ccc(NS(=O)(=O)CC)cc2)c(C#N)c2ccc(COC)cc21` are more than 100 µM and 5.30.
With `CCn1c(-c2ccc(OC)cc2)c(C#N)c2ccc(OC)cc21`, the CC50 at 48 h in data set [1] was more than 100 µM. Further, the pEC50 in [2] was 5.39.
In the case of `CCn1c(-c2ccc(NS(=O)(=O)CC)cc2)c(C#N)c2ccc(OCCF)cc21`, in data set [3], the selectivity ratio came out at 66. The CC50 at 48 h in data set [1] is 39 µM. Besides, the pEC50 in data set [2] was 6.23.
The compound `CCn1c(-c2ccc(NC(=O)c3ccccc3)cc2)c(C#N)c2ccc(OC)cc21` had a CC50 at 48 h in data set [1] of more than 100 µM. The pEC50 in data set [2] is less than 4.00.
In the case of `CCn1c(-c2ccc(NS(=O)(=O)CC)cc2)c(C#N)c2ccc(OC(F)(F)F)cc21`, the selectivity ratio in [3] was 141. The compound further yielded a CC50 at 48 h in [1] of 24 µM. In addition, the pEC50 in data set [2] was 6.77.
In the same order, the values of `CCn1c(-c2ccc(NS(=O)(=O)CC)cc2)c(C#N)c2ccc(C(F)(F)F)cc21` are 50, 18 µM and 6.44.
Regarding `CCn1c(-c2ccc(O)cc2)c(C#N)c2ccc(OC)cc21`, the midpoint of cytotoxicity in [1], the CC50 at 48 h, lay at 50 µM. Also, in data set [2], the pEC50 was 5.21.
In the same order, the values of `CCn1c(-c2ccc(NS(=O)(=O)CC)cc2)c(C#N)c2ccc(CN3CCOCC3)cc21` are 35 µM and 5.52.
Regarding `CCn1c(-c2ccc(N3CCCS3(=O)=O)cc2)c(C#N)c2ccc(OC)cc21`, the CC50 at 48 h in data set [1] was more than 50 µM. The pEC50 in [2] is 5.70.
The matching figures for `CCOc1ccc2c(C#N)c(-c3ccc(NS(=O)(=O)CC)cc3)n(CC)c2c1`: 42 µM and 6.28.
In the same order, the values of `CCn1c(-c2ccc(C(N)=O)cc2)c(C#N)c2ccc(OC)cc21` are more than 100 µM and 5.11.
On to `CCn1c(-c2ccc(NS(=O)(=O)C(C)C)cc2)c(C#N)c2ccc(OC(F)F)cc21`, for which, in data set [1], the CC50 at 48 h turned out to be 19 µM. In addition, in [2], the pEC50 was 6.92.
The matching figures for `CCn1c(-c2ccc(NS(=O)(=O)C(C)C)cc2)c(C#N)c2cc(OC)ccc21`: 36 µM and 5.13.
In the same order, the values of `CCS(=O)(=O)Nc1ccc(-c2c(C#N)c3ccc(OC(F)F)cc3n2C(C)C)cc1` are 12 µM and 6.70.
With `CCn1c(-c2ccc(NS(=O)(=O)CC)cc2)c(C#N)c2ccc(CO)cc21`, the midpoint of cytotoxicity in data set [1], the CC50 at 48 h, lay at 60 µM. Also, in data set [2], the pEC50 is 5.46.
In the same order, the values of `CCOc1ccc(-c2c(C#N)c3ccc(OC)cc3n2CC)cc1` are more than 100 µM and 5.52.
For `CCn1c(-c2ccc(NS(=O)(=O)CC)cc2)c(C#N)c2ccc(OC(F)F)cc21`, the selectivity ratio in data set [3] was determined as 69. For the same compound, the CC50 at 48 h in data set [1] came to 20 µM. In addition, the pEC50 in [2] is 6.54.
Take `CCn1c(-c2ccc(S(C)(=O)=O)cc2)c(C#N)c2ccc(OC)cc21`: it took 42 µM to reach half-maximal cytotoxicity in data set [1] (CC50 at 48 h). For the same compound, in data set [2], the pEC50 is 5.59.
In the same order, the values of `CCn1c(-c2ccc(NS(=O)(=O)C3CC3)cc2)c(C#N)c2ccc(OC(F)F)cc21` are 23 µM and 7.00.

These data come from ChEMBL document CHEMBL2396602, “Discovery of N-(4'-(indol-2-yl)phenyl)sulfonamides as novel inhibitors of HCV replication” (Bioorg Med Chem Lett, 2013).
